From ChEMBL document CHEMBL3351600, “Sulfur, selenium and tellurium pseudopeptides: synthesis and biological evaluation” (Bioorg Med Chem, 2014)

Legend:
ACHN = experiment: Growth inhibition of human ACHN cells after 48 hrs; format: functional
Summary of the method: (§1)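 NCI-60 human tumour cell line panel screen run at the US National Cancer Institute under its standard cytotoxicity protocol. It covers leukaemia, NSCLC, colon, CNS, melanoma, ovarian, renal, prostate and breast lines. An initial single-dose test was followed by five-dose testing with 48 h compound exposure.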

SN12C = experiment: Growth inhibition of human SN12C cells after 48 hrs; format: functional
Summary of the method: (§2)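 Run by the NCI 58-cell-line screen under its standard cytotoxicity protocol. Compounds were first tested at a single dose, then at five doses. Cells were exposed to compound for 48 h.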

TK-10 = experiment: Growth inhibition of human TK10 cells after 48 hrs; format: functional; settings: TK-10, 48 h; summary of the method: as §2
[1] = Growth inhibition of human PC3 cells after 48 hrs; format: functional; settings: PC-3, 48 h; summary of the method: as §1
MCF7 = experiment: Growth inhibition of human MCF7 cells after 48 hrs; format: functional; settings: MCF7, 48 h; summary of the method: as §1
MDA-MB-231 = experiment: Growth inhibition of human MDA-MB-231 cells after 48 hrs; format: functional; settings: MDA-MB-231, 48 h; summary of the method: as §1
[2] = Growth inhibition of human Hs 578T cells after 48 hrs; format: functional; summary of the method: as §1
T47D = experiment: Growth inhibition of human T47D cells after 48 hrs; format: functional; summary of the method: as §2
[3] = Growth inhibition of human LOXIMVI cells after 48 hrs; format: functional; settings: LOX IMVI; summary of the method: as §1
[4] = Cytotoxicity against human fibroblasts assessed as cell viability after 24 hrs incubation by MTT assay; format: cell-based; settings: Fibroblast
Summary of the method: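 Cell lines came from DSMZ; primary human fibroblasts served as non-cancer controls. Cells were grown in medium with 10% FCS, seeded at 50,000 cells/ml, and grown 2 days at 37 °C, 10% CO2. Serial dilutions were then added for 24 h. MTT (final 0.5 mg/ml) was added for 2 h. Formazan was pelleted, PBS-washed, dissolved in isopropanol/0.4% HCl and read at 590 nm. Two parallel experiments were run. IC50 was taken as the concentration giving 50% of untreated-control absorbance.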

Aspergillus niger = experiment: Antimicrobial activity against Aspergillus niger assessed as inhibition at 20 ug/6 mm disk after 1 to 2 days by agar diffusion assay; format: functional
Summary of the method: (§3)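 Standard agar diffusion: 6-mm paper disks loaded with 20 µg of compound were placed on inoculated plates. Inhibition-zone diameter (mm) was read after 1 and 2 days of growth.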

Mycolicibacterium phlei = experiment: Antimicrobial activity against Mycobacterium phlei assessed as inhibition at 20 ug/6 mm disk after 1 to 2 days by agar diffusion assay; format: functional; summary of the method: as §3
Micrococcus luteus = experiment: Antimicrobial activity against Micrococcus luteus assessed as inhibition at 20 ug/6 mm disk after 1 to 2 days by agar diffusion assay; format: functional; summary of the method: as §3
Staphylococcus aureus = experiment: Antimicrobial activity against Staphylococcus aureus assessed as inhibition at 20 ug/6 mm disk after 1 to 2 days by agar diffusion assay; format: functional; summary of the method: as §3
Pseudomonas aeruginosa = experiment: Antimicrobial activity against Pseudomonas aeruginosa assessed as inhibition at 20 ug/6 mm disk after 1 to 2 days by agar diffusion assay; format: functional; summary of the method: as §3
Escherichia coli = experiment: Antimicrobial activity against Escherichia coli tolC assessed as inhibition at 20 ug/6 mm disk after 1 to 2 days by agar diffusion assay; format: functional; summary of the method: as §3
HL-60(TB) = experiment: Growth inhibition of human HL-60(TB) cells after 48 hrs; format: functional; settings: HL-60, 48 h; summary of the method: as §1
[5] = Growth inhibition of human MOLT4 cells after 48 hrs; format: functional; settings: MOLT-4, 48 h; summary of the method: as §1
[6] = Growth inhibition of human RPMI8226 cells after 48 hrs; format: functional; settings: RPMI-8226, 48 h; summary of the method: as §1
NCI-H226 = experiment: Growth inhibition of human NCI-H226 cells after 48 hrs; format: functional; settings: NCI-H226, 48 h; summary of the method: as §1
NCI-H23 = experiment: Growth inhibition of human NCI-H23 cells after 48 hrs; format: functional; settings: NCI-H23, 48 h; summary of the method: as §1
[7] = Growth inhibition of human COLO205 cells after 48 hrs; format: functional; settings: COLO 205, 48 h; summary of the method: as §1
[8] = Growth inhibition of human HCT15 cells after 48 hrs; format: functional; settings: HCT-15, 48 h; summary of the method: as §1
KM12 = experiment: Growth inhibition of human KM12 cells after 48 hrs; format: functional; settings: KM12, 48 h; summary of the method: as §1
[9] = Growth inhibition of human SF295 cells after 48 hrs; format: functional; settings: SF-295, 48 h; summary of the method: as §1
SNB-19 = experiment: Growth inhibition of human SNB19 cells after 48 hrs; format: functional; settings: SNB-19, 48 h; summary of the method: as §2
SNB-75 = experiment: Growth inhibition of human SNB75 cells after 48 hrs; format: functional; settings: SNB-75, 48 h; summary of the method: as §2
Malme-3M = experiment: Growth inhibition of human MALME-3M cells after 48 hrs; format: functional; summary of the method: as §1
M14 = experiment: Growth inhibition of human M14 cells after 48 hrs; format: functional; settings: M14, 48 h; summary of the method: as §1
SK-MEL-2 = experiment: Growth inhibition of human SK-MEL-2 cells after 48 hrs; format: functional; settings: SK-MEL-2, 48 h; summary of the method: as §1
[10] = Growth inhibition of human UACC257 cells after 48 hrs; format: functional; settings: UACC-257, 48 h; summary of the method: as §2
786-0 = experiment: Growth inhibition of human 786-0 cells after 48 hrs; format: functional; settings: 786-0, 48 h; summary of the method: as §1
A498 = experiment: Growth inhibition of human A498 cells after 48 hrs; format: functional; settings: A498, 48 h; summary of the method: as §1
[11] = read-out: pLC50 (the source's name) (converted)

With COc1ccc(N(CC(=O)NCCC[Te]c2ccccc2)C(=O)CNC(=O)OC(C)(C)C)cc1 the GI50 (ACHN) was 1.55 µM, the LC50 (ACHN) was > 100 µM and the TGI (ACHN; read-out: pTGI (converted)) was 8.71 µM. The GI50 (SN12C) was 2.04 µM, the LC50 (SN12C) was > 100 µM and the TGI (SN12C; read-out: pTGI (converted)) was 5.01 µM. The GI50 (TK-10) was 3.89 µM, the LC50 (TK-10) was 100 µM and the TGI (TK-10; read-out: pTGI (converted)) was 10.7 µM. For the same compound, the GI50 [1] was 1.7 µM, the LC50 [1] was > 100 µM and the TGI ([1]; read-out: pTGI (converted)) was 10 µM. The GI50 (MCF7) was 2.57 µM, the LC50 (concentration killing 50% of cells) (MCF7) was 37.2 µM and the TGI (MCF7; read-out: pTGI (converted)) was 7.59 µM. The GI50 (MDA-MB-231) was 1.91 µM, the TGI (MDA-MB-231; read-out: pTGI (converted)) was 3.89 µM and the GI50 [2] was 2.75 µM. For the same compound, the LC50 [2] was > 100 µM, the TGI ([2]; read-out: pTGI (converted)) was 7.24 µM and the GI50 (T47D) was 11.2 µM. For the same compound, the LC50 (T47D) was > 100 µM, the TGI (T47D; read-out: pTGI (converted)) was 40.7 µM and the GI50 [3] was 2.34 µM. The LC50 [3] was 34.7 µM, the TGI ([3]; read-out: pTGI (converted)) was 5.75 µM and the IC50 [4] was 25 µM. The “diameter of the inhibition zone (DIZ)” value (Aspergillus niger) was 0 mm, the “diameter of the inhibition zone (DIZ)” value (Mycolicibacterium phlei) was 12 mm and the “diameter of the inhibition zone (DIZ)” value (Micrococcus luteus) was 7 mm. The “diameter of the inhibition zone (DIZ)” value (Staphylococcus aureus) was 10 mm, the “diameter of the inhibition zone (DIZ)” value (Pseudomonas aeruginosa) was 10 mm and the “diameter of the inhibition zone (DIZ)” value (Escherichia coli) was 12 mm. For the same compound, the GI50 (HL-60(TB)) was 2.09 µM, the CC50 (HL-60(TB); [11]) was > 100 µM and the TGI (HL-60(TB); read-out: pTGI (converted)) was 5.62 µM. The GI50 [5] was 3.09 µM, the CC50 [5, 11] was > 100 µM and the TGI ([5]; read-out: pTGI (converted)) was 10 µM. The GI50 [6] was 2.4 µM, the CC50 [6, 11] was > 100 µM and the TGI ([6]; read-out: pTGI (converted)) was 7.24 µM. The GI50 (NCI-H226) was 2.29 µM, the CC50 (NCI-H226; [11]) was 79.4 µM and the TGI (NCI-H226; read-out: pTGI (converted)) was 5.37 µM. For the same compound, the GI50 (NCI-H23) was 2.51 µM, the CC50 (NCI-H23; [11]) was > 100 µM and the TGI (NCI-H23; read-out: pTGI (converted)) was 6.61 µM. It also gave a GI50 [7] of 2 µM, a CC50 [7, 11] of 7.24 µM and a TGI ([7]; read-out: pTGI (converted)) of 3.8 µM. For the same compound, the GI50 [8] was 3.16 µM, the CC50 [8, 11] was 93.3 µM and the TGI ([8]; read-out: pTGI (converted)) was 10.5 µM. The GI50 (KM12) was 3.31 µM, the CC50 (KM12; [11]) was 43.7 µM and the TGI (KM12; read-out: pTGI (converted)) was 11.5 µM. The GI50 [9] was 1.29 µM, the CC50 [9, 11] was > 100 µM and the TGI ([9]; read-out: pTGI (converted)) was 4.07 µM. The GI50 (SNB-19) was 8.71 µM, the CC50 (SNB-19; [11]) was > 100 µM and the TGI (SNB-19; read-out: pTGI (converted)) was 9.55 µM. The GI50 (SNB-75) was 6.61 µM, the CC50 (SNB-75; [11]) was 36.3 µM and the TGI (SNB-75; read-out: pTGI (converted)) was 7.41 µM. The GI50 (Malme-3M) was 15.8 µM, the CC50 (Malme-3M; [11]) was 69.2 µM and the TGI (Malme-3M; read-out: pTGI (converted)) was 33.1 µM. It also gave a GI50 (M14) of 3.55 µM, a CC50 (M14; [11]) of 45.7 µM and a TGI (M14; read-out: pTGI (converted)) of 10.7 µM. For the same compound, the GI50 (SK-MEL-2) was 3.02 µM, the CC50 (SK-MEL-2; [11]) was > 100 µM and the TGI (SK-MEL-2; read-out: pTGI (converted)) was 6.76 µM. It also gave a GI50 [10] of 8.51 µM, a CC50 [10, 11] of 61.7 µM and a TGI ([10]; read-out: pTGI (converted)) of 24 µM. The GI50 (786-0) was 3.72 µM, the LC50 (786-0) was 56.2 µM and the TGI (786-0; read-out: pTGI (converted)) was 12.9 µM. The GI50 (A498) was 2.29 µM, the LC50 (A498) was 33.9 µM and the TGI (A498; read-out: pTGI (converted)) was 5.37 µM.
